Measurements taken from ChEMBL document CHEMBL1122914, “Synthesis and biological activity of pentapeptide analogues of the potent angiotensin converting enzyme inhibitor 5(S)-benzamido-4-oxo-6-phenylhexanoyl-L-proline” (J Med Chem, 1985).

Columns and labels:
Assay type in all cases: functional
[1] = Percent recovery of compound in rats over 24 hr when administered orally at a dose of 4.3 mg, 4.09(uCi); and activity calculated from bile of rats at time (5-6 h)
Method in brief: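 Adult male Sprague-Dawley rats were fasted overnight, with chow and water otherwise ad libitum. The tritiated proline-4-labelled analogue was given orally in dilute NaHCO3. Bile was collected at timed intervals and urine over 24 h. Aliquots were counted by liquid scintillation, with quench correction by automatic external standardization and a quench curve. Recovery was expressed as percent of the dosed radioactivity.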

[2] = system: Rattus norvegicus; test: Compound was evaluated for its base line value in hypertensive rats by peroral administration at a dose of 6.4 mg/kg; conditions: route oral
Method in brief: (§1)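 One-clip/two-kidney renal hypertension was induced with a silver clip on the left renal artery, leaving the other kidney intact. Several weeks later, rats were cannulated and those with mean pressure above 160 mmHg were used. Four conscious rats per compound received an oral dose in 0.25% methylcellulose (5 mL/kg), and two received vehicle only. Mean aortic pressure was read before dosing, hourly for 8 h, and at 24 h.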

[3] = system: Rattus norvegicus; test: Compound was evaluated for maximum effect in hypertensive rats by peroral administration at a dose of 6.4 mg/kg; conditions: route oral; method in brief: as §1
[4] = system: Rattus norvegicus; test: Compound was evaluated for change in blood pressure value in hypertensive rats by peroral administration at a dose of 6.4 mg/kg at 8 hr; conditions: route oral; method in brief: as §1
[5] = system: Rattus norvegicus; test: Compound was evaluated for its maximum effect value on hypertensive rats by peroral administration at a dose of 3.0 mg/kg; conditions: route oral
[6] = system: Rattus norvegicus; test: Compound was evaluated for its base line value on hypertensive rats by peroral administration at a dose of 3.0 mg/kg; conditions: route oral
[7] = system: Rattus norvegicus; test: Compound was evaluated for itschange in blood pressure value on hypertensive rats by peroral administration at a dose of 3.0 mg/kgat 4 hr; conditions: dose 3 mg/kg; route oral; method in brief: as §1
[8] = system: Rattus norvegicus; test: Compound was evaluated for its base line value on hypertensive rats by peroral administration at a dose of 30 mg/kg; conditions: route oral
[9] = system: Rattus norvegicus; test: Compound was evaluated for itschange in blood pressure value on hypertensive rats by peroral administration at a dose of 30 mg/kg at 8 hr; conditions: route oral
[10] = system: Rattus norvegicus; test: Compound was evaluated for its maximum effect value on hypertensive rats by peroral administration at a dose of 30 mg/kg; conditions: route oral
[11] = system: Rattus norvegicus; test: Compound was evaluated for maximum effect in hypertensive rats by peroral administration at a dose of 3.0 mg/kg; conditions: route oral
[12] = system: Rattus norvegicus; test: Compound was evaluated for change in blood pressure in hypertensive rats by peroral administration at a dose of 3.0 mg/kg at 1 hr; conditions: route oral

SMILES: [3H]C1CC(C(=O)O)N(C(=O)CCC(=O)C(Cc2ccccc2)NC(=O)C(CCCCN)NC(=O)C2CCC2)C1 (configuration not stated)
- Recovered radioactivity [1]: 1.42%

SMILES: CC(CC(=O)C(Cc1ccccc1)NC(=O)C(CCCCN)NC(=O)C1CCC1)C(=O)N1CCCC1C(=O)O.O=C(O)C(F)(F)F (configuration not stated)
- Mean aortic blood pressure [2]: 186 mmHg
- Mean aortic blood pressure [3]: 181 mmHg
- Mean aortic blood pressure [4]: -5 mmHg

SMILES: NCCCCC(NC(=O)C1CCC1)C(=O)NC(Cc1ccccc1)C(=O)CCC(=O)N1CCCC1C(=O)O.O=C(O)C(F)(F)F (configuration not stated)
- Mean aortic blood pressure [5]: 173 mmHg
- Mean aortic blood pressure [6]: 195 mmHg
- Mean aortic blood pressure [7]: -22 mmHg

SMILES: O=C(N[C@@H](Cc1ccccc1)C(=O)CCC(=O)N1CCC[C@H]1C(=O)O)c1ccccc1
- Mean aortic blood pressure [8]: 190 mmHg
- Mean aortic blood pressure [9]: -12 mmHg
- Mean aortic blood pressure [10]: 178 mmHg

SMILES: C[C@H](CS)C(=O)N1CCC[C@H]1C(=O)O [CAPTOPRIL]
- Mean aortic blood pressure [11]: 99 mmHg
- Mean aortic blood pressure [12]: -93 mmHg
